Key:
Format in all cases: physicochemical
[1] = Chemical stability in 0.5 M NaOH/EtOH solution at room temperature assessed as time taken for complete hydrolysis
In short: (§1)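 Nucleoside derivatives carrying 2-substituted benzoyl masking groups were kept in the basic solution. The time until hydrolysis was complete was recorded. Substrates showing no change over a 24 h observation window were scored as stable at 24 h.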

[2] = Chemical stability in 2 M NaOH/EtOH solution at room temperature assessed as time taken for complete hydrolysis; in short: as §1
[3] = Chemical stability in NH3-EtOH (9:1, v/v) at 55 deg C assessed as time taken for complete hydrolysis; in short: as §1
[4] = Chemical stability in NH3-EtOH (9:1, v/v) at room temperature assessed as time taken for complete hydrolysis; in short: as §1
[5] = Chemical stability in 1.5 M NaOMe/MeOH solution at room temperature assessed as time taken for complete hydrolysis; in short: as §1

Stability [1]	Stability [2]	Stability [3]	Stability [4]	Stability [5]	Compound
1 h	0.25 h	10 h	24 h	–	Cc1ccccc1C(=O)OC[C@H]1O[C@@H](n2cc(C)c(=O)[nH]c2=O)C[C@@H]1O
24 h	4 h	> 24 h	> 24 h	–	Cc1cn([C@H]2C[C@H](O)[C@@H](COC(=O)c3ccccc3[Si](C)(C)C)O2)c(=O)[nH]c1=O
–	–	8 h	48 h	–	C[Si](C)(C)c1ccccc1C(=O)O[C@@H]1[C@H](O)[C@@H](CO)O[C@H]1n1ccc(=O)[nH]c1=O
–	–	4 h	12 h	–	Cc1cn([C@H]2C[C@H](O)[C@@H](COC(=O)C=C[Si](C)(C)C)O2)c(=O)[nH]c1=O
24 h	4 h	> 24 h	> 24 h	–	Cc1cn([C@H]2C[C@H](O)[C@@H](COC(=O)c3ccccc3C(C)(C)C)O2)c(=O)[nH]c1=O
–	> 24 h	> 24 h	–	> 24 h	C[Si](C)(C)c1ccccc1C(=O)Nc1ccn([C@H]2C[C@H](O)[C@@H](CO)O2)c(=O)n1
